# Test results reported in ChEMBL document CHEMBL5321214, “Targeting the multifaceted neurotoxicity of Alzheimer's disease by tailored functionalisation of the curcumin scaffold” (Eur J Med Chem, 2023).
# Calls of active or inactive are those of the source. The calls are words filed in the database; no cut-off is given here.
# Assays:
# [1] = system: Microglia; assay: Antiinflammatory activity against Sprague-Dawley rat microglial cells assessed as inhibition of LPS-induced IL-1 beta production at 1 uM pretreated with compound for 1 hr followed by LPS stimulation for 24 hrs by ELISA; format: functional, cell-based; details: time 25.0 hrs
# Outline: (§1)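 Primary cortical rat microglia in DMSO (≤0.1%) or vehicle for 1 h, then 100 ng/mL LPS for 24 h. TNF-α and IL-1β in culture medium by ELISA against standard curves (pg/mL), expressed as % of LPS-stimulated cultures. Mean ± SEM of 3 independent experiments; one-way ANOVA, Holm-Sidak test.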
# [2] = Toxicity against Drosophila W1118 assessed as proportion of eclosed-flies at 50 uM measured after 72 hrs
# [3] = Toxicity against Drosophila W1118 assessed as proportion of eclosed-flies at 1 uM measured after 72 hrs
# [4] = system: Microglia; assay: Antiinflammatory activity against Sprague-Dawley rat microglial cells assessed as inhibition of LPS-induced TNF-alpha production at 2.5 uM pretreated with compound for 1 hr followed by LPS stimulation for 24 hrs by ELISA; format: functional, cell-based; details: time 25.0 hrs; outline: as §1
# [5] = Toxicity against Drosophila W1118 assessed as minimum toxic concentration by measuring eclosion rate measured for 72 hrs
# [6] = system: Microglia; assay: Antiinflammatory activity against Sprague-Dawley rat microglial cells assessed as downregulation of NLRP3 mRNA expression at 2.5 uM pretreated with compound for 1 hr followed by LPS stimulation for 6 hrs by real-time PCR analysis; format: functional, cell-based; details: time 7.0 hrs
# Outline: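 Primary cortical microglia (postnatal day 1 rat pups, shaken off mixed glial cultures, ~97% Iba1-positive). Compound (DMSO ≤0.1%) for 1 h, then 100 ng/mL ultra-pure E. coli LPS for 6 h. QIAzol RNA extraction, SuperScript IV reverse transcription, real-time PCR. Mean ± SEM, n = 3 in triplicate; one-way ANOVA, Holm-Sidak test.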
# [7] = system: SH-SY5Y; assay: Cytotoxicity against human SH-SY5Y cells assessed as decrease in cell viability at >2.5 uM incubated for 24 hrs by MTT assay; format: toxicity, cell-based
# Outline: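 SH-SY5Y, 2×10^4 cells/well, grown 24 h then exposed 24 h (1.25–40 μM) at 37 °C, 5% CO2. MTT 0.5 mg/mL in HBSS for 2 h, washed, formazan dissolved in isopropanol, read at 570 nm (reference 690 nm).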
# [8] = system: Drosophila; assay: Downregulation of SOD1 transcript expression in Spastin Drosophila (Tubulin/Gal4 RNAi DSpast) neurodegenerative model at 10 uM flies raised in compound-enriched food by real-time PCR analysis; format: functional
# Outline: (§2)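 Total RNA from 5 third-instar Spastin-RNAi larvae raised on standard or compound-enriched food; Tubulin-Gal4/+ as control line. One-step SYBR RT-qPCR normalised to Rp49 by the 2^−ΔΔCt method. n = 3 experiments; one-way ANOVA, Tukey's test.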
# [9] = system: Microglia; assay: Cytotoxicity against Sprague-Dawley rat microglial cells assessed as decrease in cell viability at 5 uM incubated for 24 hrs by MTT assay; format: toxicity, cell-based
# Outline: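 Primary rat microglia, 6×10^4 cells/well, switched to serum-free medium 1 h before 24 h exposure (1–20 μM, DMSO ≤0.1%). MTT 0.18 mg/mL for 4 h at 37 °C, formazan dissolved in DMSO, absorbance 570 nm (reference 630 nm). Vehicle-treated cells = 100% viability.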
# [10] = system: Drosophila; assay: Downregulation of Nrf2 transcript expression in Spastin Drosophila (Tubulin/Gal4 RNAi DSpast) neurodegenerative model at 10 uM flies raised in compound-enriched food by real-time PCR analysis; format: functional; outline: as §2
# [11] = system: Drosophila; assay: Effect on CAT transcript expression in Spastin Drosophila (Tubulin/Gal4 RNAi DSpast) neurodegenerative model at 10 uM flies raised in compound-enriched food by real-time PCR analysis; format: functional; outline: as §2
# [12] = target: Amyloid-beta precursor protein (Homo sapiens) (UniProt P05067); assay: Anti-oligomeric activity against Abeta42 (unknown origin) assessed as depletion of the formation of toxic HMW Abeta42 oligomers at 5 uM measured at day 7 from sample solubilization by capillary electrophoresis assay; details: time 7.0 day
# Sequence of Amyloid-beta precursor protein (Homo sapiens) (P05067 whole entry): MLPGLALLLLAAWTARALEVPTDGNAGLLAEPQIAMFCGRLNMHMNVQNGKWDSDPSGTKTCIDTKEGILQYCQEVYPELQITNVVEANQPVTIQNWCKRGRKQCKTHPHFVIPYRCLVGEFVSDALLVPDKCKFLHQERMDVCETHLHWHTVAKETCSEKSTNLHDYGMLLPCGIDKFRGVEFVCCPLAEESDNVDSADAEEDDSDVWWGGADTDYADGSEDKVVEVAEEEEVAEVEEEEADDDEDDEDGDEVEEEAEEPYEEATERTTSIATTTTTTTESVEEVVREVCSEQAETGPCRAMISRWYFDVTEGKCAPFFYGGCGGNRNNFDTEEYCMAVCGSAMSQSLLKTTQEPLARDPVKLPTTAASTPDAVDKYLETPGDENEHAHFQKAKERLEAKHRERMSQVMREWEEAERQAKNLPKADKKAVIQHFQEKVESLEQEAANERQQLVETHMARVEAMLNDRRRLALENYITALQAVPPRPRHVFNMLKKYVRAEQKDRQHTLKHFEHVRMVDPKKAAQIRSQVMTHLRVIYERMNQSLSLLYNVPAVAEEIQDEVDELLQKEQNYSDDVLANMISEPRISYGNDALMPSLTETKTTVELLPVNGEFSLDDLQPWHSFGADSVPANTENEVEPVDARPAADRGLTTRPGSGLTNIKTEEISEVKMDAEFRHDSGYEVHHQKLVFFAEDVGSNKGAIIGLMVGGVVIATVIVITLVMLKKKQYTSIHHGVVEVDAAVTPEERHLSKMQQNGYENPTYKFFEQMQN
# Outline: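 Aβ42 stock diluted to 221 μM in 20 mM sodium phosphate pH 7.4 containing compound (ethanol stocks 1.53 mM). Capillary electrophoresis: BGE 80 mM sodium phosphate pH 7.4, 30 mbar × 3 s hydrodynamic injection, +12 kV, 25 °C, 200 nm detection. Oligomers assigned by effective mobility; HMW oligomer peak quantified semiquantitatively as normalised area %.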
# [13] = Effect on TNF-alpha release in Sprague-Dawley rat microglial cells at 2.5 uM by ELISA; format: toxicity, cell-based; details: microglia; outline: as §1
# [14] = system: Microglia; assay: Antiinflammatory activity against Sprague-Dawley rat microglial cells assessed as inhibition of LPS-induced IL-1 beta production at 1 to 2.5 uM pretreated with compound for 1 hr followed by LPS stimulation for 24 hrs by ELISA; format: functional, cell-based; details: dose 1-2.5 µM, time 25.0 hrs; outline: as §1
# [15] = system: Microglia; assay: Antiinflammatory activity against Sprague-Dawley rat microglial cells assessed as inhibition of LPS-induced TNF-alpha production at 1 to 2.5 uM pretreated with compound for 1 hr followed by LPS stimulation for 24 hrs by ELISA; format: functional, cell-based; details: dose 1-2.5 µM, time 25.0 hrs; outline: as §1
# [16] = Toxicity against Drosophila W1118 assessed as proportion of eclosed-flies at 20 uM measured after 72 hrs
# [17] = system: SH-SY5Y; assay: Antioxidant activity in human SH-SY5Y cells assessed as reduction in intracellular ROS formation at 2.5 uM incubated for 24 hrs followed by incubation with t-BuOOH for 30 mins by H2DCF-DA staining based fluorescence analysis; format: functional; details: time 24.5 hrs
# Outline: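 SH-SY5Y (2×10^4 cells/well) exposed to 2.5 μM for 24 h, loaded with H2DCF-DA 30 min at room temperature, probe removed, then challenged with 50 μM t-BuOOH 30 min at room temperature. Fluorescence ex 485/em 535 nm, expressed as % ROS increase. Three independent experiments; one-way ANOVA with Dunnett's test.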
# [18] = Effect on IL-1 beta release in Sprague-Dawley rat microglial cells at 2.5 uM by ELISA; format: toxicity, cell-based; details: microglia; outline: as §1
# [19] = Toxicity against Drosophila W1118 assessed as proportion of eclosed-flies at 30 uM measured after 72 hrs
# [20] = system: Drosophila; assay: Antioxidant activity in Spastin Drosophila (Tubulin/Gal4 RNAi DSpast) neurodegenerative model assessed as decrease in intracelluar ROS level in brain at 10 uM flies raised in compound-enriched food by DHE staining based fluorescence analysis; format: functional, organism-based
# Outline: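 Spastin-RNAi (Tubulin-Gal4 cross, 28 °C) third-instar larvae raised on compound-enriched food, dissected in HL3, stained 30 min with 30 μM DHE, fixed in 4% PFA, DAPI counterstained. Confocal imaging (DHE 580–630 nm); two 2500 μm² ROIs per muscle or two 1900 μm² ROIs per brain, 10–15 larvae per group; DHE/DAPI ratio.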
smiles,measurement,setting,value
CCCCn1cc(C/C(C(=O)/C=C/c2ccc(OC)cc2)=C(O)\C=C\c2ccc(OC)cc2)nn1,Activity,[1],Active
same,Activity,[2],71.309%
same,Activity,[3],95.238%
same,Activity,[4],Active
same,MTC,[5],10 µM
same,Activity,[6],Active
same,Activity,[7],Toxic
same,inhibition,[8],Active
same,Activity,[9],Toxic
same,inhibition,[10],Active
same,Activity,[11],inactive
same,Activity,[12],Active
same,Activity,[13],Non-Toxic
same,Activity,[14],Active
same,Activity,[15],Active
same,Activity,[16],88.099%
same,inhibition at 2.5 µM,[17],18%
same,Activity,[18],Non-Toxic
same,Activity,[19],85.461%
same,Activity,[20],Active
